Test results published in ChEMBL document CHEMBL1177712, “Synthesis and characterization of in vitro and in vivo profiles of hydroxybupropion analogues: aids to smoking cessation” (J Med Chem, 2010).
pIC50: −log10 of the molar value. The source made the active and inactive calls.

Experiments:
[1] = target: Neuronal acetylcholine receptor; alpha4/beta2 (Homo sapiens, UniProt P17787+P43681); experiment: Agonist activity at alpha4beta2 nicotinic receptor in human SH-EP1 cells assessed as induction of radiolabeled Rb+ influx at 0.005 to 100 uM by liquid scintillation counting; assay type: functional, cell-based
How it was run: (§1)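 Cells were labelled with ⁸⁶Rb⁺ for at least 4 h, then exposed for 5 min in efflux buffer (pH 7.4) to test ligand alone at ~5 nM to 100 μM. The lines were TE671/RD (muscle α1β1γδ), SH-SY5Y (α3β4*) and transfected SH-EP1-hα4β2 or -hα4β4. Efflux was Cerenkov-counted. Non-specific efflux was subtracted, and results were normalized to specific efflux from carbamylcholine (1 mM; 3 mM for SH-SY5Y).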

[2] = target: T1, Neuronal acetylcholine receptor; alpha4/beta4 (Homo sapiens, UniProt P30926+P43681); experiment: Agonist activity at alpha4beta4 nicotinic receptor in human SH-EP1 cells assessed as induction of radiolabeled Rb+ influx at 0.005 to 100 uM by liquid scintillation counting; assay type: functional, cell-based; how it was run: as §1
[3] = target: T1, Neuronal acetylcholine receptor; alpha4/beta4; experiment: Antagonist activity at alpha4beta4 nicotinic receptor in human SH-EP1 cells assessed as inhibition varbamylcholine-induced radiolabeled Rb+ influx at by liquid scintillation counting; assay type: functional, cell-based
How it was run: (§2)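 ⁸⁶Rb⁺-loaded human cells were given a 5-min efflux with carbamylcholine at EC₈₀–EC₉₀ plus graded test ligand. Non-specific efflux, taken with 100 μM mecamylamine or buffer, was subtracted. IC₅₀ came from a Hill fit of three independent experiments, with SEM given as a multiplication factor.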

[4] = target: Acetylcholine receptor; alpha1/beta1/delta/gamma (Homo sapiens, UniProt P02708+P07510+P11230+Q07001); experiment: Antagonist activity at alpha-1-beta-1-gamma-delta nicotinic receptor in human TE671 cells assessed as inhibition varbamylcholine-induced radiolabeled Rb+ influx at by liquid scintillation counting; assay type: functional, cell-based, TE-671; how it was run: as §2
[5] = system: Mus musculus; experiment: Toxicity in sc dosed ICR mouse assessed occurrence of sedation; assay type: organism-based; details: in vivo
[6] = system: Mus musculus; experiment: Toxicity in sc dosed ICR mouse assessed occurrence of convulsion; assay type: organism-based; details: in vivo
[7] = system: SH-EP1; experiment: Selectivity ratio of IC50 for alpha4beta2 nicotinic receptor in human SH-EP1 cells to IC50 for IC50 for human NET; assay type: cell-based
[8] = system: Mus musculus; experiment: Smoke cessation activity in sc dosed ICR mouse assessed as inhibition of nicotine-induced antinociception administered 15 mins before nicotine challenge measured after 5 mins of nicotine infusion by hotplate assay; assay type: functional, organism-based
How it was run: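 Male ICR mice (20–25 g) were pretreated with saline or test drug 15 min before nicotine at 2.5 mg/kg sc. They were tested 5 min later on a 55 °C hot plate (40 s cutoff), and the result was expressed as %MPE. AD₅₀ came from at least four doses, with at least 8 mice per dose.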

[9] = system: Mus musculus; experiment: Smoke cessation activity in sc dosed ICR mouse assessed as inhibition of nicotine-induced antinociception administered 15 mins before nicotine challenge measured after 5 mins of nicotine infusion by tail-flick assay; assay type: functional, organism-based
How it was run: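 Radiant-heat tail-flick latency was read 5 min later (10 s cutoff; baseline 2–4 s) and expressed as %MPE. AD₅₀ came from at least four doses, with at least 8 mice per dose.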

[10] = system: Mus musculus; experiment: Smoke cessation activity in sc dosed ICR mouse assessed as inhibition of nicotine-induced increase in locomotor activity administered 15 mins before nicotine challenge measured after 5 mins of nicotine infusion; assay type: functional, organism-based
[11] = system: Mus musculus; experiment: Smoke cessation activity in sc dosed ICR mouse assessed as inhibition of nicotine-induced hypothermia administered 15 mins before nicotine challenge measured after 30 mins of nicotine infusion; assay type: functional, organism-based
How it was run: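 Male ICR mice (20–25 g) were pretreated with test drug or saline 15 min before nicotine at 2.5 mg/kg sc. Rectal temperature was taken before and 30 min after nicotine, and the change was calculated. Room temperature was 21–24 °C. AD₅₀ came from at least four doses, with at least 8 mice per dose.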

[12] = system: SH-SY5Y; experiment: Selectivity ratio of IC50 for alpha3beta4 nicotinic receptor in human SH-SY5Y cells to IC50 for IC50 for human NET; assay type: cell-based

T1 sequence (P30926 whole entry): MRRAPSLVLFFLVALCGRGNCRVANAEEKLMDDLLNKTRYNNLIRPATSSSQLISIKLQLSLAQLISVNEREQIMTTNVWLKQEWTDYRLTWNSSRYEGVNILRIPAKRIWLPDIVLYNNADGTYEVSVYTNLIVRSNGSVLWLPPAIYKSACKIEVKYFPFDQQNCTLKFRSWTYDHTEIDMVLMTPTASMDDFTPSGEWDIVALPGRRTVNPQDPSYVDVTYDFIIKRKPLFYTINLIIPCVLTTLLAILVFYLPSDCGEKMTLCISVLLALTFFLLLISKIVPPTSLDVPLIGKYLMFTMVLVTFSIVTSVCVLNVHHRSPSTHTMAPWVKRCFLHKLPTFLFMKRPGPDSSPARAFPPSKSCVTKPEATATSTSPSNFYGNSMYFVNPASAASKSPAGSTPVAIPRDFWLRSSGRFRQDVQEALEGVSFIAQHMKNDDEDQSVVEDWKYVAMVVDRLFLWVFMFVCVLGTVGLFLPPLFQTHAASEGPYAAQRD
T1 sequence (P43681 whole entry): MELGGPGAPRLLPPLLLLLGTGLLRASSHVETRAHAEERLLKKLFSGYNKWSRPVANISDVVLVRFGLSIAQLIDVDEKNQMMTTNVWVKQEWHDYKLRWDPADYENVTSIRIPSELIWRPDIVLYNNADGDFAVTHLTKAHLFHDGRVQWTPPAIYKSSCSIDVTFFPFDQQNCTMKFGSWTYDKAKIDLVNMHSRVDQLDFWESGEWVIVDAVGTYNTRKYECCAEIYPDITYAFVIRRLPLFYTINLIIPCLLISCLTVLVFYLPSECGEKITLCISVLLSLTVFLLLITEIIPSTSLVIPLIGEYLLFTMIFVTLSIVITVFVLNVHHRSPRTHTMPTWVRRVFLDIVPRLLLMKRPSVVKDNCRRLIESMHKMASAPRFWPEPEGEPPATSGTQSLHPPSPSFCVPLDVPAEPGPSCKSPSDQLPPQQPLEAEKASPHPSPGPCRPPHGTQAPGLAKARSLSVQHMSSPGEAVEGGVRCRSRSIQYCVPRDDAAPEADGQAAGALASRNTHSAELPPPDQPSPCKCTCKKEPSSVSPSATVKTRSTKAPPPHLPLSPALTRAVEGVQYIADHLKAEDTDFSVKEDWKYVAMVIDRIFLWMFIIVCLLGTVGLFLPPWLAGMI
Sequence of Acetylcholine receptor; alpha1/beta1/delta/gamma (P02708 whole entry): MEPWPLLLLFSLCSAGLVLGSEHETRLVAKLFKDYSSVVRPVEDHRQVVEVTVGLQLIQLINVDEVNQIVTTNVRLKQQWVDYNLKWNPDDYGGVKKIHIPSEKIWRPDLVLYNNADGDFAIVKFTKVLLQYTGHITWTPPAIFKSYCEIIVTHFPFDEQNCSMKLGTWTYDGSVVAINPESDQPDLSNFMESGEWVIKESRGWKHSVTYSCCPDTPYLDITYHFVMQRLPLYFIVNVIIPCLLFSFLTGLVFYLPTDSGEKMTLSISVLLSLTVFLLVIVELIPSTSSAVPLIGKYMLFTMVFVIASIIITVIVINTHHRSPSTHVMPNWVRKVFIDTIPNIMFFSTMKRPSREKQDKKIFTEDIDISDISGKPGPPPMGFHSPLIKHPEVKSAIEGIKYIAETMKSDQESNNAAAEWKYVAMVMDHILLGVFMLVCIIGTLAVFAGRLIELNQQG
Sequence of Acetylcholine receptor; alpha1/beta1/delta/gamma (P07510 whole entry): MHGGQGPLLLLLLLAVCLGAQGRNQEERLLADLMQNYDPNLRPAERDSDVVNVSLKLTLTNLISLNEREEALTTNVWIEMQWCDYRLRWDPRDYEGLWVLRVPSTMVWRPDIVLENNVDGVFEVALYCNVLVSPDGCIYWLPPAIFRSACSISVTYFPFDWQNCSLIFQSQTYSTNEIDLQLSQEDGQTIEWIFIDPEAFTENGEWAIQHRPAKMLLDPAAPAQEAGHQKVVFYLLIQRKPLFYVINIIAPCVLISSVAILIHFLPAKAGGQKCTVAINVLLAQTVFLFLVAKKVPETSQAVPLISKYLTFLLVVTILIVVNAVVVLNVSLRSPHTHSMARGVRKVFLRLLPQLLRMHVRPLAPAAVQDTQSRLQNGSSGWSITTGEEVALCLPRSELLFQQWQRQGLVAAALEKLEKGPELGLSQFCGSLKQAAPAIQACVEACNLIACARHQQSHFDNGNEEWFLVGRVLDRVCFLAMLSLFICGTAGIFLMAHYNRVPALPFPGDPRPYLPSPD
Sequence of Acetylcholine receptor; alpha1/beta1/delta/gamma (P11230 whole entry): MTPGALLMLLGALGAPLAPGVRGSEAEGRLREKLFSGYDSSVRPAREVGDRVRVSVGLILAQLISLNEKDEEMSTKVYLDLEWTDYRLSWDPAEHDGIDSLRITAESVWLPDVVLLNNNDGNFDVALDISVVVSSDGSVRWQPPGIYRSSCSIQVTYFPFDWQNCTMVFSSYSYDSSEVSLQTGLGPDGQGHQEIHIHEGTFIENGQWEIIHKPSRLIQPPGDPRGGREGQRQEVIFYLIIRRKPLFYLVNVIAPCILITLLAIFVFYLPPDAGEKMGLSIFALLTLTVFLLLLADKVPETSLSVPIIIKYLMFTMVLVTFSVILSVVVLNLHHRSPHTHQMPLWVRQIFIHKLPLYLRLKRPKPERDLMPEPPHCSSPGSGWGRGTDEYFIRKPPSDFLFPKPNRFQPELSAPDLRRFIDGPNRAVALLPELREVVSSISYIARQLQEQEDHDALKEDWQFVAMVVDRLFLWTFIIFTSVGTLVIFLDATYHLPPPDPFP
Sequence of Acetylcholine receptor; alpha1/beta1/delta/gamma (Q07001 whole entry): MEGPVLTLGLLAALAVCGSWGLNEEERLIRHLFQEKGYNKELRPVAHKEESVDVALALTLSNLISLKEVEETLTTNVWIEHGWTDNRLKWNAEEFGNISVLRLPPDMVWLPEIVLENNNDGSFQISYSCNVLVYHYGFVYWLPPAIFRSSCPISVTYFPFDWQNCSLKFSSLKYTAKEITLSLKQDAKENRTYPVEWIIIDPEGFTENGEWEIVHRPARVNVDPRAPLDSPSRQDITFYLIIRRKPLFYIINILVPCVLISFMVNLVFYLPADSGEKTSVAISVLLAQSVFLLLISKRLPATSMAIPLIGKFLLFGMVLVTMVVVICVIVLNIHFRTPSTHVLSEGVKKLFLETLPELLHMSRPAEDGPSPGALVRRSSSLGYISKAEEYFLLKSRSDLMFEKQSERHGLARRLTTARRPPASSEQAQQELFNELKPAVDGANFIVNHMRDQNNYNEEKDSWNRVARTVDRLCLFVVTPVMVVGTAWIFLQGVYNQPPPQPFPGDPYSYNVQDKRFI

Compound	Activity [1]	Activity [2]	pIC50 [3]	pIC50 [4]	Activity [5]	Activity [6]	Ratio IC50 [7]	IC50 [8]	IC50 [9]	IC50 [10]	IC50 [11]	Ratio IC50 [12]
CC1NC(C)(C)COC1(O)c1ccccn1 (racemic)	inactive	inactive	< 4.00	< 4.00	Non-toxic	Non-toxic	–	–	–	–	–	–
CC1NC(C)(C)COC1(O)c1cc(Cl)cc(Cl)c1 (racemic)	inactive	inactive	–	–	Non-toxic	Non-toxic	4.5	> 15 mg/kg	> 15 mg/kg	1.9 mg/kg	> 15 mg/kg	–
C[C@@H]1NC(C)(C)CO[C@@]1(O)c1ccccc1	–	–	–	< 4.00	Non-toxic	Non-toxic	–	> 15 mg/kg	> 15 mg/kg	> 15 mg/kg	> 15 mg/kg	–
CC(NC(C)(C)C)C(=O)c1cccc(Cl)c1 (racemic) [BUPROPION]	–	–	–	–	Non-toxic	Non-toxic	–	15 mg/kg	–	–	9.2 mg/kg	–
C[C@@H]1NC(C)(C)CO[C@@]1(O)c1cc(F)cc(F)c1	inactive	inactive	–	–	Non-toxic	Non-toxic	–	> 15 mg/kg	0.0056 mg/kg	> 15 mg/kg	> 15 mg/kg	–
COc1ccc([C@]2(O)OCC(C)(C)N[C@H]2C)cc1	inactive	inactive	–	–	Non-toxic	Non-toxic	–	> 15 mg/kg	0.019 mg/kg	> 15 mg/kg	> 15 mg/kg	–
C[C@@H]1NC(C)(C)CO[C@@]1(O)c1ccc(Cl)cc1	inactive	inactive	–	–	Non-toxic	Non-toxic	–	> 15 mg/kg	0.019 mg/kg	> 15 mg/kg	> 15 mg/kg	–
CC1NC(C)(C)COC1(O)c1ccc(Cl)c(Cl)c1 (racemic)	inactive	inactive	–	–	Non-toxic	Non-toxic	175	> 15 mg/kg	8.8 mg/kg	> 15 mg/kg	> 15 mg/kg	23
C[C@@H]1N(C)C(C)(C)CO[C@@]1(O)c1ccc(Cl)cc1	inactive	inactive	–	–	Non-toxic	Non-toxic	–	> 15 mg/kg	0.32 mg/kg	> 15 mg/kg	> 15 mg/kg	–
COc1cccc([C@]2(O)OCC(C)(C)N[C@H]2C)c1	inactive	inactive	< 4.00	–	Non-toxic	Non-toxic	3.3	> 15 mg/kg	5.85 mg/kg	> 15 mg/kg	> 15 mg/kg	–
C[C@@H]1NC(C)(C)CO[C@@]1(O)c1cccc([N+](=O)[O-])c1	inactive	inactive	–	–	Non-toxic	Non-toxic	4	> 15 mg/kg	4.9 mg/kg	> 15 mg/kg	4.7 mg/kg	–
C[C@@H]1NC(C)(C)CO[C@@]1(O)c1ccc(F)cc1	inactive	inactive	< 4.00	–	Non-toxic	Non-toxic	3	> 15 mg/kg	0.013 mg/kg	> 15 mg/kg	5.67 mg/kg	–
